Assay results from different studies.
Protocols differ between the studies behind these lines. ≈ marks a conversion by molar mass, not a printed value.

CC1(C)CC[C@]2(NC(=O)N3CCCC3)CC[C@]3(C)C(=CC[C@@H]4[C@@]5(C)CC[C@H](O)[C@@](C)(CO)[C@@H]5CC[C@]43C)[C@@H]2C1 — inhibition (Leishmania mexicana; parasite growth, resazurin; 50 µM, amastigote): 99%
CC1(C)CC[C@]2(C)CC[C@]3(C)[C@H]4CC=C5[C@@H](CC[C@H](O)C5(C)C)[C@]4(C)CC[C@@]3(C)[C@@H]2C1 — inhibition (tubulin polymerisation, inhibitor; 10 µM): 17%
COc1cc(-c2ccc(-c3ccc(C(=N)N)nc3)s2)cc(OC)c1OC — GI50 (HOP-62; cell growth or viability, SRB): 2790 nM
O=C1NC(=S)S/C1=C\c1ccc(-c2ccc(N(c3ccccc3)c3ccccc3)cc2)cc1 — MIC (Staphylococcus epidermidis; microbial growth, broth dilution; ATCC12228): 125 µg/mL (≈ 269 µM)
O=C(Nc1ccc(Cl)c(Cl)c1)c1cc([N+](=O)[O-])c(F)cc1Cl — EC50 (Leishmania mexicana; parasite growth; J774.A1; intracellular, amastigote): 950 nM
Nc1ncnc2c1ncn2[C@@H]1O[C@H](CO)[C@@H](O)[C@H]1O — inhibition (tubulin polymerisation, inhibitor; 10 µM): 17.9%
CC1(C)CC[C@]2(CO)CC[C@]3(C)C(=CC[C@@H]4[C@@]5(C)CC[C@@H]6O[C@H]([C@H](O)[C@@H](O)[C@H](O)CO)OC[C@@]6(C)[C@@H]5CC[C@]43C)[C@@H]2C1 — inhibition (Leishmania mexicana; parasite growth, resazurin; 50 µM, amastigote): 98.7%
O=Cc1ccc(CO)o1 — inhibition (tubulin polymerisation, inhibitor; 10 µM): 13.4%
CC1(C)CC[C@]2(NC(=O)N3CCC[C@H]3CO)CC[C@]3(C)C(=CC[C@@H]4[C@@]5(C)CC[C@@H]6OC(C)(C)OC[C@@]6(C)[C@@H]5CC[C@]43C)[C@@H]2C1 — inhibition (Leishmania mexicana; parasite growth, resazurin; 50 µM, amastigote): 95.8%
O=c1c(O[C@@H]2O[C@H](CO)[C@@H](O)[C@H](O)[C@H]2O)c(-c2ccc(O)cc2)oc2cc(O)cc(O)c12 — inhibition (tubulin polymerisation, inhibitor; 10 µM): 21.2%
Cc1ccc(-c2nc3ccccc3s2)cc1NC(=O)c1cc([N+](=O)[O-])ccc1O — EC50 (Leishmania mexicana; parasite growth; J774.A1; intracellular, amastigote): > 10000 nM
O=C(O)CN1C(=O)/C(=C/c2ccc(-c3ccc(N(c4ccccc4)c4ccccc4)cc3)cc2)SC1=S — MBC (Staphylococcus epidermidis; microbial killing, broth dilution; ATCC12228): 7.8 µg/mL (≈ 14.9 µM)
CC1(C)CC[C@]2(C(=O)OCN3C(=O)c4ccccc4C3=O)CC[C@]3(C)C(=CC[C@@H]4[C@@]5(C)CC[C@H](O)[C@@](C)(CO)[C@@H]5CC[C@]43C)[C@@H]2C1 — inhibition (Leishmania mexicana; parasite growth, resazurin; 50 µM, amastigote): 98.6%
O=c1cc(-c2ccc(O)c(O)c2)oc2cc(O)cc(O)c12 — inhibition (tubulin polymerisation, inhibitor; 10 µM): 26.2%
O=C(O)CN1C(=O)/C(=C/c2c3ccccc3c(-c3ccc(N(c4ccccc4)c4ccccc4)cc3)c3ccccc23)NC1=S — MBC (Staphylococcus epidermidis; microbial killing, broth dilution; ATCC12228): > 1000 µg/mL
CC1(C)CC[C@]2(CO)CC[C@]3(C)C(=CC[C@@H]4[C@@]5(C)CC[C@@H]6O[C@H]([C@H](O)[C@@H](O)[C@H](O)[C@H](O)CO)OC[C@@]6(C)[C@@H]5CC[C@]43C)[C@@H]2C1 — inhibition (Leishmania mexicana; parasite growth, resazurin; 50 µM, amastigote): 99.1%
O=C1NC(=S)N/C1=C\c1c2ccccc2c(-c2ccc(N(c3ccccc3)c3ccccc3)cc2)c2ccccc12 — MBC (Staphylococcus epidermidis; microbial killing, broth dilution; ATCC12228): > 1000 µg/mL
Cc1ccc(-c2nc3ccccc3s2)cc1NC(=O)c1cc([N+](=O)[O-])c(N(C)C)cc1Cl — EC50 (Leishmania mexicana; parasite growth; J774.A1; intracellular, amastigote): > 10000 nM
O=C(/C=C/c1ccc(O)c(O)c1)O[C@@H]1C[C@](O)(C(=O)O)C[C@@H](O)[C@H]1O — inhibition (tubulin polymerisation, inhibitor; 10 µM): 30.9%
O=C1NC(=S)S/C1=C\c1c2ccccc2c(-c2ccc(N(c3ccccc3)c3ccccc3)cc2)c2ccccc12 — MIC (Staphylococcus epidermidis; microbial growth, broth dilution; ATCC12228): > 1000 µg/mL
CC1(C)CC[C@]2(NC(=O)N[C@H]3C(O)O[C@H](CO)[C@@H](O)[C@@H]3O)CC[C@]3(C)C(=CC[C@@H]4[C@@]5(C)CC[C@@H]6OC(C)(C)OC[C@@]6(C)[C@@H]5CC[C@]43C)[C@@H]2C1 (stereo partly drawn) — inhibition (Leishmania mexicana; parasite growth, resazurin; 50 µM, amastigote): 97.2%
Cc1ccc(-c2nc3ccccc3s2)cc1NC(=O)c1cc([N+](=O)[O-])c(F)cc1F — EC50 (Leishmania mexicana; parasite growth; J774.A1; intracellular, amastigote): 640 nM
COC(=O)[C@]1(O)C[C@@H](O)[C@@H](O)[C@H](OC(=O)/C=C/c2ccc(O)c(O)c2)C1 — inhibition (tubulin polymerisation, inhibitor; 10 µM): 16.9%
C[C@@H]1O[C@@H](C[C@@H]2OC[C@@]3(C)[C@@H]4CC[C@]5(C)[C@H](CC=C6[C@@H]7CC(C)(C)CC[C@]7(C(=O)O)CC[C@]65C)[C@@]4(C)CC[C@@H]3O2)[C@@H](O)[C@H](O)[C@@H]1O — inhibition (Leishmania mexicana; parasite growth, resazurin; 50 µM, amastigote): 99.2%
